From ChEMBL document CHEMBL3259753, “Synthesis, structure-activity relationships and biological evaluation of dehydroandrographolide and andrographolide derivatives as novel anti-hepatitis B virus agents” (Bioorg Med Chem Lett, 2014)

Columns and labels:
[1] = Cytotoxicity against human HepG2.2.15 cells by MTT assay; format: cell-based, HepG2 2.2.15
[2] = system: Hepatitis B virus; experiment: Antiviral activity against HBV infected in human HepG2.2.15 cells assessed as inhibition of hepatitis B surface antigen secretion by ELISA; format: functional, organism-based; settings: HepG2 2.2.15
[3] = Selectivity index, ratio of CC50 for human HepG2.2.15 cells to IC50 for HBV infected in human HepG2.2.15 cells assessed as inhibition of hepatitis B surface antigen secretion; format: functional
[4] = system: Hepatitis B virus; experiment: Antiviral activity against HBV infected in human HepG2.2.15 cells assessed as inhibition of hepatitis B e antigen secretion by ELISA; format: functional, organism-based; settings: HepG2 2.2.15
[5] = Selectivity index, ratio of CC50 for human HepG2.2.15 cells to IC50 for HBV infected in human HepG2.2.15 cells assessed as inhibition of hepatitis B e antigen secretion; format: functional
[6] = system: Hepatitis B virus; experiment: Antiviral activity against HBV infected in human HepG2.2.15 cells assessed as inhibition of DNA replication; format: functional, organism-based; settings: HepG2 2.2.15
[7] = Selectivity index, ratio of CC50 for human HepG2.2.15 cells to IC50 for HBV infected in human HepG2.2.15 cells assessed as inhibition of DNA replication; format: functional
[8] = Octanol-water partition coefficient, log P of the compound at 30 degC by HPLC analysis; format: physicochemical
Outline: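 Shake-flask method: solutes equilibrated between octanol and water. Compound concentration in the octanol phase determined by HPLC. LogP determined at 30 °C.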

Row | Structure (SMILES) | CC50 [1] [µM] | IC50 [2] [µM] | Ratio CC50/IC50 [3] | IC50 [4] [µM] | Ratio CC50/IC50 [5] | IC50 [6] [µM] | Ratio CC50/IC50 [7] | logP [8] | logP ([8]; read-out: logP)
1 | C=C1CC[C@@H]2[C@](C)(COC(=O)/C=C/c3ccccc3)[C@H](O)CC[C@@]2(C)[C@@H]1/C=C/C1=CCOC1=O | 183 | 18 | 10.2 | 28.9 | 6.3 | 14.6 | 15.5 |  | 
2 | C=C1CC[C@@H]2[C@](C)(CO)[C@H](O)CC[C@@]2(C)[C@@H]1/C=C/C1=CCOC1=O | 197 |  |  |  |  | 22.6 | 8.7 | 1.44 | 
3 | C=C1CC[C@@H]2[C@](C)(CO)[C@H](O)CC[C@@]2(C)[C@@H]1C/C=C1/C(=O)OC[C@H]1O [ANDROGRAPHOLIDE] | 198 |  |  |  |  | 54.1 | 3.7 |  | 0.52
4 | C=C1CC[C@@H]2[C@](C)(COC(=O)c3ccco3)[C@H](O)CC[C@@]2(C)[C@@H]1/C=C/C1=CCOC1=O | 92 | 19.2 | 4.6 | 77.5 | 1.2 | 9.3 | 9.9 |  | 
5 | C=C1CC[C@@H]2[C@](C)(COC(=O)c3cccs3)[C@H](O)CC[C@@]2(C)[C@@H]1C/C=C1\C=COC1=O | 2470 | 121 | 20.3 | 19.7 | 125 | 23.5 | 104.9 |  | 
6 | C=C1CC[C@@H]2[C@](C)(COC(=O)/C=C/c3cc(OC)c(OC)c(OC)c3)[C@H](O)CC[C@@]2(C)[C@@H]1/C=C/C1=CCOC1=O | > 1710 |  |  | 201 | >8.5 | 10.3 | >165.1 |  | 1.78
7 | C=C1CC[C@@H]2[C@](C)(CO)[C@H](OC(C)=O)CC[C@@]2(C)[C@@H]1C/C=C1\C=COC1=O | 872 | 318 | 2.7 | 241 | 3.6 | 44.4 | 19.6 |  | 
8 | C=C1CC[C@@H]2[C@](C)(COC(=O)c3cccs3)[C@H](OC(=O)c3cccs3)CC[C@@]2(C)[C@@H]1/C=C/C1=CCOC1=O | > 1540 | 1450 | >1 | 822 | >1.8 | 185 | >8.3 |  | 
9 | C=C1CC[C@@H]2[C@](C)(COC(=O)c3cccs3)[C@H](O)CC[C@@]2(C)[C@@H]1/C=C/C1=CCOC1=O | 557 | 162 | 3.4 | 29.2 | 19.1 | 22.1 | 25.2 |  | 
10 | C=C1CC[C@@H]2[C@](C)(COC(C)=O)[C@H](OC(C)=O)CC[C@@]2(C)[C@@H]1C/C=C1\C=COC1=O | 297 | 251 | 1.2 | 260 | 1.1 | 39.6 | 7.6 |  | 
11 | C=C1CC[C@@H]2[C@](C)(COC(C)=O)[C@H](O)CC[C@@]2(C)[C@@H]1C/C=C1\C=COC1=O | 334 | 280 | 1.2 | 289 | 1.1 | 44.1 | 7.6 |  | 
12 | C=C1CC[C@@H]2[C@](C)(CO)[C@H](O)CC[C@@]2(C)[C@@H]1/C=C/C1=CC(CO)(CO)OC1=O | 954 | 74 | 13 | 860 | 1.1 | 154 | 6.2 |  | 
13 | C=C1CC[C@@H]2[C@](C)(COC(=O)c3cccnc3)[C@H](O)CC[C@@]2(C)[C@@H]1/C=C/C1=CCOC1=O | 113 | 40 | 2.8 | 63.5 | 1.8 | 22.1 | 5.1 |  | 
